# Only some compounds are listed: those with a hit (about 1.9% of all), similar ones and a draw of the others.
# HGIII-sPLA2 inh: Inhibits HGIII-sPLA2 liposome hydrolysis, primary screen; Q9NZ20; inhibition, % at 12.2 µM; actives 0.56% (n = 370,000); QFRET BODIPY PC-A2 liposome hydrolysis, fluorescence;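 active = inhibition above mean plus 3 SD of compounds lying within the high and low control bounds, cut at about 19% in these data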;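 also: 0% = median of test compound wells and 100% = no enzyme DMSO wells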
# Tb MetRS inh: Trypanosoma brucei MetRS inhibition | purified T. brucei MetRS, ATP depletion, Kinase-Glo luminescence | inhibition, % at 11.9 µM | actives 0.4% (n = 360,000);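 active = inhibition above a per-plate cutoff of the control wells' mean inhibition plus 3 SD, cut at about 5.5% in these data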;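 also: 0% = DMSO wells median and 100% = median of wells with control inhibitor compound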
#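 technique = Kinase-Glo luminescence, ATP depletion format | system = purified MetRS (methionyl-tRNA synthetase) enzyme from Trypanosoma brucei | timing = 15 min preincubation, 2 h reaction, all 25 °C | evaluation = percent inhibition versus plate control medians | dosing = single dose, 11.9 µM final nominal, 0.9% final DMSO | also added = substrates ATP, L-methionine and bulk Escherichia coli tRNA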
# PLCb3 inh: blocks human PLC-beta3 enzyme activity; Purified PLC-beta3, fluorogenic substrate, fluorescence; actives 0.18% (n = 370,000); AID 720704; inhibition, % at 12.2 µM; in the data active = inhibition above about 11%;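 also: 0% = median of compound wells on plate and 100% = full blocker control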
# Target sequence (Q01970 whole entry, looked up): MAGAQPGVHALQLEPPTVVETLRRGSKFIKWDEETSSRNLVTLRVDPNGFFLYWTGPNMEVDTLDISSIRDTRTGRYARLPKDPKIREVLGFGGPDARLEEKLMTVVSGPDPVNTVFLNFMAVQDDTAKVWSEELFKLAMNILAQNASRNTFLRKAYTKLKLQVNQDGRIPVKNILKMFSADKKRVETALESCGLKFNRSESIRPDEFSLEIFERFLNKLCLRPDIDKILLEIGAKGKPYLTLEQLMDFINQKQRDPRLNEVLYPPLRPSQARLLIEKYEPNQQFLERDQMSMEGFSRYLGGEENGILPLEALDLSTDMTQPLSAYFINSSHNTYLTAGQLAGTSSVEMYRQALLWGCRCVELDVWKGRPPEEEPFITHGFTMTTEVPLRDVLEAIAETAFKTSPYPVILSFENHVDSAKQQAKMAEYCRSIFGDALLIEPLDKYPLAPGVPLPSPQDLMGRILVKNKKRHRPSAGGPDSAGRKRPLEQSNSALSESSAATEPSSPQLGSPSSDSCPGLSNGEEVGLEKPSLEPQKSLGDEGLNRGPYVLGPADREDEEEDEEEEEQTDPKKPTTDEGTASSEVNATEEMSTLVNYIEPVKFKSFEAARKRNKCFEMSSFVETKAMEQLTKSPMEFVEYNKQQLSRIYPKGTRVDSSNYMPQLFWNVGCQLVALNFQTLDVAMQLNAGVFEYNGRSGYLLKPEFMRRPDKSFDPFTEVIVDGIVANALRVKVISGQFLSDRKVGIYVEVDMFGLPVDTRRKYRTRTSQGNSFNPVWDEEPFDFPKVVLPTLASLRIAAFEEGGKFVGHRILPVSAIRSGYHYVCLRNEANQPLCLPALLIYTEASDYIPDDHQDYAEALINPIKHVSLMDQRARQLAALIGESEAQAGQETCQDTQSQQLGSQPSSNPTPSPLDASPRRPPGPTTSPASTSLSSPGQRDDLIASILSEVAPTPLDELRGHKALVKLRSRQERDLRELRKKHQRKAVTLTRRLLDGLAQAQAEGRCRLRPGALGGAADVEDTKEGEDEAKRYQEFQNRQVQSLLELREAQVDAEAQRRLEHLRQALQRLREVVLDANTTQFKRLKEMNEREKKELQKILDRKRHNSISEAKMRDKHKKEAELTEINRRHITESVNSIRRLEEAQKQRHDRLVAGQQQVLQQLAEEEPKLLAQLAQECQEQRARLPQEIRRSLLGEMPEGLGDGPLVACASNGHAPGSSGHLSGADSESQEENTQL
# PLCg1 inh: blocks human PLC-gamma1 enzyme activity; inhibition, % at 12.2 µM; purified PLC-gamma1, fluorogenic substrate, fluorescence; actives 0.84% (n = 370,000)
# PLCgamma1 ctr: counter-screen for PLC-beta3 inhibitors: inhibitors of human PLC-gamma1. shares compounds with PLCg1 inh. inhibition, % at 12.3 µM. actives 3.1% (n = 3,300). purified PLC-gamma1, fluorogenic substrate, fluorescence
# PLCbeta3 conf: human PLC-beta3 inhibition, confirmation | actives 1% (n = 3,300) | purified PLC-beta3, fluorogenic substrate fluorescence | inhibition, % at 12.3 µM | shares compounds with PLCg1 inh; in the data active = inhibition above about 11%
# Active calls of the source: *; x = no result given. Rule as the data show it, unless noted: active = inhibition above about 9.5%; inactive = the rest.
SMILES,HGIII-sPLA2 inh,Tb MetRS inh,PLCb3 inh,PLCg1 inh,PLCgamma1 ctr,PLCbeta3 conf
Cc1nn(-c2ccccc2)c(C)c1C=NNC(=O)CSc1nc2ccccc2n1C,11,x,1,0,x,x
OC(c1ccccc1)(c1ccccc1)C1CCN(CCCNc2ccc(Cl)cc2Cl)CC1,-9,x,3,2,x,x
COC(=O)[C@]12C[C@H](CC(=O)NCC34CC5CC(CC(C5)C3)C4)C(=O)N(Cc3cccc4ccccc34)C1=C[C@H](C(C)(C)C)O[C@@H]2C,-5,x,4,-2,x,x
COc1cccc(CSc2nnc(-c3ccncc3)n2N)c1,-1,-1,-1,3,x,x
CCOC(=O)c1c(C)nc(C)c(C(=O)OCC)c1-c1ccc(OC)cc1,-1,0,-1,3,x,x
CCOC(=O)C1CCN(Cc2ccc(O)c(OC)c2)CC1,4,-1,3,12*,-1,0
CCOC(=O)CNC(=O)Cc1ccc(Cl)cc1,0,0,-3,10*,-4,0
COC(=O)C[C@@H]1CC[C@H]2[C@@H](COc3ccc(NC(=O)c4ccc(Cl)cc4)cc3C(=O)N2C)O1,16,x,-51,12*,0,2
O=C(CNC(=S)N(CCCN1CCOCC1)Cc1cccs1)NCCCN1CCOCC1,0,-2,6,-2,x,x
Cc1ccccc1/C=N/n1c(-c2ccccn2)n[nH]c1=S,4,-2,-7,-1,x,x
O=C(CCNS(=O)(=O)c1ccccc1C(F)(F)F)NCCCSc1ccccc1,-47,0,-1,12*,-6,-1
CSc1nc2c(=O)[nH]cnc2s1,1,x,-1,-3,x,x
Cc1nn(-c2ccc(Cl)c(Cl)c2Cl)c(=O)c2ccccc12,-8,0,5,11*,2,4
Cc1ccccc1C(=O)NC1CCCCN(Cc2cccc(Cl)c2)C1=O (stereo not given),2,x,-2,0,x,x
Cc1c(CN(C)C(=O)c2ccc(Br)o2)cnn1C,-2,0,5,12*,-7,-5
c1ccc(Cn2c(SCC3CCCCC3)nnc2-c2cccnc2)cc1,1,x,-2,-2,x,x
COC(=O)NCc1ccc(CNC(=O)OC)cc1,8,0,6,3,x,x
COc1ccc(OC[C@@H](O)CN2CCC(C(O)(c3ccccc3)c3ccccc3)CC2)cc1,-20,x,9,6,x,x
O=c1oc2ccc(NS(=O)(=O)c3cccc4cccnc34)cc2s1,-22,0,-3,10*,0,-1
COc1ccc(-n2c(COc3ccc(Cl)cc3)nnc2SCC(=O)Nc2ccc3c(c2)OCO3)cc1,-29,x,1,1,x,x
Cc1ccc(N2CCN(CC3CC=CCC3)CC2)cc1 (stereo not given),10,0,-3,0,x,x
O=C(NCc1ccccc1)[C@H]1CCCN1C(=O)[C@H]1CCCN1C(=O)c1ccc(F)cc1,11,x,-2,2,x,x
CC(=O)Nc1nnc(SCC(=O)NCCOc2ccccc2)s1,9,-1,2,9.9*,-5,0
COc1ccc(C#CCN(C)/C(N)=N/C(=O)OCc2ccccc2)cc1,-17,x,-3,-1,x,x
CCNC(=S)NNC(=O)c1nn(C)c(C)c1Cl,6,0,-5,0,x,x
SMILES,HGIII-sPLA2 inh,Tb MetRS inh,PLCb3 inh,PLCg1 inh,PLCgamma1 ctr,PLCbeta3 conf
COc1ccc(CN2C[C@@]3(O)CC[C@@H](O)[C@@H](OC)[C@@H]3[C@@](C)(O)[C@@H]2CC=C(C)C)cc1,8,x,5,1,x,x
O=C1CCC[C@H]2C[C@H](NCc3ccc(Cl)c(C(F)(F)F)c3)CC[C@]23CCCN13,0,x,0,-1,x,x
Cc1ccc(NC(=O)COc2cccc3ccc(C)nc23)c(Br)c1,-9,-1,1,13*,-8,-5
Fc1ccc(C(c2nnnn2C2CCCC2)N(Cc2ccco2)CC2CCCO2)cc1 (stereo not given),1,-1,12*,11*,-7,0
O=C(NCCc1c[nH]c2ccccc12)OCc1cn(Cc2ccccc2Cl)nn1,-83,x,-2,-2,x,x
C(=NOCc1ccccc1)c1ccccn1,7,0,13*,1,-1,-3
FC(F)(F)c1ccccc1NC(=S)OCCN1CCCC12CCC(c1ccccc1)CC2 (stereo not given),5,x,-2,-1,x,x
O=C(Cc1ccc(-n2cccc2)cc1)N1CCc2ccccc21,-6,-1,5,9.9*,-1,0
CC(/C=C/c1cccc([N+](=O)[O-])c1)=N\NC(=O)c1ccncc1,14,-1,1,13*,3,4
N#C/C(=C\c1ccccc1)C(=O)NNS(=O)(=O)c1cccc([N+](=O)[O-])c1,-36,0,1,11*,2,6
CC1=C(C(=O)OCc2ccccc2)N2C(=O)[C@@H](NC(=O)COc3ccccc3)[C@H]2SC1,-11,0,-1,-1,x,x
CCOC(=O)N1CCN(C(=O)/C(=C\c2cccs2)NC(=O)c2cccs2)CC1,6,0,1,10*,6,8
CC(=O)N1[C@@H](CO)[C@@H](c2ccc(-c3cccc(F)c3)cc2)[C@@H]1CNCC1CCC1,-5,x,-2,-1,x,x
Cc1cccc(OCc2nc(-c3cccnc3)no2)c1,-8,-1,6,6,x,x
O=C(NC1CCCCC1)c1cc(-n2cnnc2)ccc1Cl,2,0,-3,9.8*,2,4
CC(C)(C)NC(=O)NC(=O)COC(=O)Cc1c(Cl)cccc1Cl,-12,0,-5,9.8*,-1,2
COC(=O)c1cccc(NC(=O)CN2CCN(c3ccc(OC)cc3)CC2)c1,-2,-1,0,13*,-4,-1
COc1ccc(S(=O)(=O)N(C)CC(=O)Nc2ccc(F)cc2)cc1,1,1,11*,7,-2,1
C=CCn1c(-c2csc(-c3ccc(Cl)cc3)n2)n[nH]c1=S,2,0,8,9.8*,-11,-10
COc1c(OC(C)=O)ccc(/C=C/c2ccc3ccccc3n2)c1[N+](=O)[O-],-10,4,6,14*,1,-21
CC1CCN(CC(CS(=O)(=O)c2ccc([N+](=O)[O-])cc2)N2CCC(C)CC2)CC1 (stereo not given),0,-1,11*,5,-6,-4
CN(C)CCP(=O)(c1ccccc1)c1ccccc1,-3,-1,0,-2,x,x

# Assay outcomes (PubChem)
